These results are taken from ChEMBL document CHEMBL4513216, “Probing the Open Global Health Chemical Diversity Library for Multistage-Active Starting Points for Next-Generation Antimalarials” (ACS Infect Dis, 2020).

Molecules are shown by their SMILES.

The series is described as follows: Toxicity liver stage against HepG2, at 10uM. The following applies: human, HepG2-A16-CD81EGFP cells; read-out: INHIBITION
In kind it is cell-based. Also on record: test concentration 10 uM, cell line HepG2-A16-CD81EGFP. The method in brief: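 Uninfected HepG2-A16-CD81EGFP cells, 3 × 10^3 per well, 1536-well, plated on prespotted compound at 10 μM final, parasite-free screening media added to match infected plates; puromycin 10 μM positive, DMSO 0.5% negative; run in parallel with 48 h PbLuc assay at 37 °C, 5% CO2; viability by CellTiter-Glo luminescence, normalized to controls.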
Turning to `Cc1cc(NC(=O)CN2CCn3c(nnc3C3CC3)C2)no1`, the cytotoxicity at 10 µM is -7.32%.

On to `CC(C)CC(NCc1cccs1)c1ccccn1` (centres undefined), for which the cytotoxicity at 10 µM worked out at 3.46%.

On to `Cc1cc(C)n(CC2CCCN2C(=O)Cc2c(C)nn(C)c2C)n1` (centres undefined), for which the cytotoxicity at 10 µM is -13.8%.

As to `Cc1nc2n(n1)CC(NCc1cnn(-c3ccccc3)n1)CC2` (centres undefined), the cytotoxicity at 10 µM is -3.69%.

Consider `CCOCC(=O)NS(=O)(=O)c1ccc(F)cc1C(F)(F)F`, for which the cytotoxicity at 10 µM was 3.25%.

`O=C(NCCc1csc(-c2ncccn2)n1)c1cnn2c1CCCC2`: the cytotoxicity at 10 µM is -3.88%.

As to `O=C(CN1CCCC1Cn1cncn1)NCCOc1ccccc1` (centres undefined), the cytotoxicity at 10 µM was -7.52%.

For `CN(Cc1ccccc1F)C(=O)CS(=O)(=O)Cc1ccc(Cl)c(Cl)c1`, the cytotoxicity at 10 µM is 3.2%.

Turning to `O=C(c1ccc(C2CCCO2)s1)N1CCOCC1` (centres undefined), the cytotoxicity at 10 µM was determined as 10.3%.

Turning to `CC(=O)N1CCO[C@@H]2CN(S(=O)(=O)c3ccc(C)cc3)CC[C@@H]2C1`, the cytotoxicity at 10 µM amounted to 8.28%.

In the case of `COc1cc(CN2CCC(NC(=O)c3cccn3C)C2)cc(OC)c1` (centres undefined), the cytotoxicity at 10 µM was -12.6%.

As for `CN(C)CCN1C(=O)CCC12CCN(C(=O)CC1CC1)CC2`, the cytotoxicity at 10 µM is 3.35%.

As to `COC[C@]1(O)CCN(C(=O)c2cccc(CN(C)C)c2)CC1(C)C`, the cytotoxicity at 10 µM was 3.26%.

`Cc1csc(N(C)C(=O)C2CC(=O)N(c3ccccc3Cl)C2)n1` (centres undefined): the cytotoxicity at 10 µM came to 11.8%.

Take `COCCN1C[C@H]2CCN(C(=O)Nc3ccccc3C)CC[C@H]2S1(=O)=O`: the cytotoxicity at 10 µM came to 0.64%.

`Cc1cc(-n2cccn2)ccc1CN1CCOCC(CN(C)C)C1` (centres undefined): the cytotoxicity at 10 µM was -38.2%.

`CCC(C)N(Cc1cccnc1)Cc1ccc2c(c1)OCCO2` (centres undefined): the cytotoxicity at 10 µM is -2.83%.

Consider `Cc1nc2sccn2c1C(=O)N1CCc2c(nc(N)[nH]c2=O)C1`, for which the cytotoxicity at 10 µM was -3.22%.

As for `COc1cccc(F)c1C(=O)N1C[C@@H](CN(C)CCO)[C@@H](CO)C1`, the cytotoxicity at 10 µM is -5.88%.

Regarding `Cc1ccccc1OCCCC(=O)NCC1CN(C)CCO1` (centres undefined), the cytotoxicity at 10 µM is -8.69%.

With `CCOc1ccc2c(c1)CN(Cc1nc3c(cnn3C)c(=O)[nH]1)CC2`, the cytotoxicity at 10 µM is -0.373%.

Turning to `CCN(CC)S(=O)(=O)NC(C)C(=O)N(C)C` (centres undefined), the cytotoxicity at 10 µM was found to be 9.55%.

With `O=C1NC[C@@]2(C(=O)O)CN(Cc3cccc(OC4CCCC4)c3)C[C@@H]12`, the cytotoxicity at 10 µM is -2.34%.

With `CCNc1ncc(C(=O)NCCc2csc(-c3ncccn3)n2)cn1`, the cytotoxicity at 10 µM is 19.9%.

With `O=C(CNc1cc(-c2ccccc2)nc2ccnn12)NC1CC1`, the cytotoxicity at 10 µM is -10.5%.

With `CC(C)C(NC(=O)NCCNc1cnccn1)c1cccs1` (centres undefined), the cytotoxicity at 10 µM was found to be 0.0264%.

For the compound `CCOc1ccnc(N2CCN(C(=O)c3cccc(C#N)c3)CC2)n1`, the cytotoxicity at 10 µM was -3.34%.

Turning to `Cc1cc(N2CCCCC2)c(C#N)c(C)n1`, the cytotoxicity at 10 µM was -6.16%.

Take `CCc1nccn1C1CCCN(C(=O)c2ccn(C)c(=O)c2)C1` (centres undefined): the cytotoxicity at 10 µM was 17%.

For the compound `Cc1ncccc1NC(=O)[C@@H]1CCO[C@@H]2CCN(c3ccncn3)C[C@H]21`, the cytotoxicity at 10 µM was 5.59%.

Regarding `CCOCCN1CCN(CC(O)c2ccc(OC)cc2)CC1` (centres undefined), the cytotoxicity at 10 µM was -2.28%.

Turning to `CCCN1CCCN(c2ncccc2C(=O)N2CCCCC2)CC1`, the cytotoxicity at 10 µM was 0.503%.

On to `COCCN1CCC12CCN(C(=O)Cc1cccs1)C2` (centres undefined), for which the cytotoxicity at 10 µM is 7.89%.

Take `CC(C(=O)NCc1ccc(N2CCNC(=O)C2)cc1)n1cncn1` (centres undefined): the cytotoxicity at 10 µM is -9.21%.

For `Cc1ncsc1C(=O)NC1CCN(CCCC#N)CC1`, the cytotoxicity at 10 µM was -14.7%.

Regarding `Cc1cccc(CO[C@@H]2CC[C@H]3[C@H]2OCCN3Cc2nccs2)n1`, the cytotoxicity at 10 µM is 5.2%.

`Cc1nsc(N2CCN(CC(=O)N(C3CC3)C(C)C3CC3)CC2)n1` (centres undefined): the cytotoxicity at 10 µM is -12.4%.

Regarding `COc1ccc(-c2nc(C#N)c(N(C)C)o2)cc1S(=O)(=O)N(C)C`, the cytotoxicity at 10 µM was -7.19%.

Regarding `CCOC(=O)N(C)C1CCN(Cc2csc(C)n2)CC1`, the cytotoxicity at 10 µM is -3.37%.
